Values belong to the molecule of their own block, whether it stands above or below them.
Experiments:
[1] = target: T1, Melatonin receptor type 1B (Homo sapiens, UniProt P49286); assay: Displacement of 2-[125I]-Iodomelatonin from human MT2 receptor expressed in CHO cell membranes after 120 mins by filter binding method
T1 sequence (P49286 whole entry): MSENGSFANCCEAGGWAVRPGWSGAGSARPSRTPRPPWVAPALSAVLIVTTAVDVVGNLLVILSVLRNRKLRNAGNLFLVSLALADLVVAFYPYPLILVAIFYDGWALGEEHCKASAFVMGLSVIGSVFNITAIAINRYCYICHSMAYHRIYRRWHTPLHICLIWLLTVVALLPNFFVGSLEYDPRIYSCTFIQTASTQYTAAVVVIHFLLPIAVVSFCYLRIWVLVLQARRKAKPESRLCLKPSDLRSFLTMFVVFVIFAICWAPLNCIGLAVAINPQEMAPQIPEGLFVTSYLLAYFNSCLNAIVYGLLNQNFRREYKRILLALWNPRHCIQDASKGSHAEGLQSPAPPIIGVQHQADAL
In short: (§1)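 Membranes from CHO cells stably expressing human MT1 or MT2 were incubated with 20 pM 2-[125I]-iodomelatonin and test drug in 50 mM Tris-HCl pH 7.4, 5 mM MgCl2, for 120 min at 37 °C. Nonspecific binding was set with 1 µM melatonin. Filtration onto PEI-soaked GF/B filters. Seven concentrations in duplicate gave IC50, converted to Ki by Cheng-Prusoff. Ki is the geometric mean of ≥2 experiments.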

[2] = target: T2, Melatonin receptor type 1A (Homo sapiens, UniProt P48039); assay: Displacement of 2-[125I]-Iodomelatonin from human MT1 receptor expressed in CHO cell membranes after 120 mins by filter binding method; in short: as §1
T2 sequence (P48039 whole entry): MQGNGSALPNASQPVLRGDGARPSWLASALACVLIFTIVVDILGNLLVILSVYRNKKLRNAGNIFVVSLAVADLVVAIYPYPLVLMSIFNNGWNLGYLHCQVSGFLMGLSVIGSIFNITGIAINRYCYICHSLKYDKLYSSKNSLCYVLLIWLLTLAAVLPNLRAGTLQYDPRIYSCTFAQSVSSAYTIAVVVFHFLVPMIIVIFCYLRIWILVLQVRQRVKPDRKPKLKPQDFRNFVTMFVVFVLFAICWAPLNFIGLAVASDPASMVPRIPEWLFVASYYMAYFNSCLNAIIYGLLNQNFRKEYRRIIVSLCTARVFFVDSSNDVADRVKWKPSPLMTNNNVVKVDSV

[3] = target: T2, Melatonin receptor type 1A; assay: Intrinsic activity at human MT1 receptor expressed in CHO cell membranes after 1 hr by [35S]GTPgammaS binding assay; assay type: functional
In short: (§2)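 CHO-MT1 or MT2 membranes (20 µg/mL) were incubated with drug and 0.2 nM [35S]GTPγS for 1 h at room temperature. Buffer was 20 mM HEPES pH 7.4, 100 mM NaCl, 3 µM GDP, 3 mM MgCl2, 20 µg/mL saponin. Nonspecific binding was set with 10 µM GTPγS, followed by filtration. Seven concentrations in duplicate gave Emax, relative to 1 µM melatonin. Emax is the arithmetic mean ± SEM of ≥2 experiments.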

[4] = target: T3, Melatonin receptor type 1B (Homo sapiens) (UniProt P49286); assay: (§3) Intrinsic activity at human MT2 receptor expressed in CHO cell membranes after 1 hr by [35S]GTPgammaS binding assay; assay type: functional; in short: as §2
T3 sequence (whole entry): T1 sequence (P49286 whole entry)

Homo sapiens = organism: Homo sapiens; assay: Selectivity ratio of Ki for human MT1 receptor to Ki for human MT2 receptor
[5] = target: T1, Melatonin receptor type 1B; assay: as §3; assay type: functional; in short: as §2

SMILES: CCC(=O)NCC1=C(c2ccccc2)c2ccccc2CC1
Ki [1]: 3.8 nM | Ki [2]: 28 nM | Emax [3]: 16% | Emax [4]: 30% | Ratio Ki (Homo sapiens): 7.4

SMILES: CCC(=O)NC[C@@H]1CCc2ccccc2[C@H]1c1ccccc1 (racemic)
Ki [1]: 0.23 nM | Ki [2]: 62 nM | Emax [3]: 61% | Emax [4]: 78% | Ratio Ki (Homo sapiens): 270

SMILES: CCC(=O)NC1Cc2ccccc2N(c2ccccc2)C1 (racemic)
Ki [1]: 2 nM | Ki [2]: 22 nM | EC50 [3]: 20 nM | Emax [3]: 29% | EC50 [5]: 1 nM | Emax [4]: 41% | Ratio Ki (Homo sapiens): 11

SMILES: CCC(=O)NC[C@@H]1CN(C)c2ccccc2[C@@H]1c1ccccc1 (racemic)
Ki [1]: 0.48 nM | Ki [2]: 3.4 nM | Emax [3]: 82% | Emax [4]: 75% | Ratio Ki (Homo sapiens): 7.1

SMILES: CC(=O)NCC1CNc2ccccc2C1 (racemic)
Ki [1]: 110 nM | Ki [2]: 430 nM | Ratio Ki (Homo sapiens): 3.9

SMILES: CCC(=O)NC[C@@H]1CCc2ccccc2[C@@H]1c1ccccc1 (racemic)
Ki [1]: 0.22 nM | Ki [2]: 3.5 nM | Emax [3]: 56% | Emax [4]: 75% | Ratio Ki (Homo sapiens): 16

SMILES: CC(=O)NCC1Cc2ccccc2N(C)C1 (racemic)
Ki [1]: 15 nM | Ki [2]: 83 nM | EC50 [3]: > 10000 nM | EC50 [5]: 10 nM | Emax [4]: 32% | Ratio Ki (Homo sapiens): 5.5

SMILES: CC(=O)NCC1Cc2ccccc2N(CCc2ccccc2)C1 (racemic)
Ki [1]: 47 nM | Ki [2]: 246 nM | EC50 [5]: 80 nM | Emax [4]: 47% | Ratio Ki (Homo sapiens): 5.2

SMILES: CC(=O)NCC1Cc2ccccc2N(c2ccccc2)C1 (single isomer, unassigned; (-)) [listing 1 of 2 here]
Ki [1]: 1.38 nM | Ki [2]: 3.02 nM

SMILES: CC(=O)NCC1Cc2ccccc2N(c2ccccc2)C1 (single isomer, unassigned; (-)) [listing 2 of 2 here]
Emax [3]: 30% | Emax [4]: 29%

SMILES: CC(=O)NCC1Cc2ccccc2N(c2ccccc2)C1 (stereo in doubt; (+)-15e) [listing 1 of 2 here]
Ki [1]: 0.78 nM | Ki [2]: 1.58 nM

Second part, the molecule after the results:

Ki [1]: 1 nM | Ki [2]: 20 nM | EC50 [3]: > 10000 nM | EC50 [5]: 7 nM | Emax [4]: 59% | Ratio Ki (Homo sapiens): 20
SMILES: CCN1CC(CNC(C)=O)Cc2ccccc21 (racemic)

Ki [1]: 0.3 to 1.2 nM | Ki [2]: 2.4 to 3 nM | EC50 [3]: > 10000 nM | EC50 [5]: > 10000 nM
SMILES: CC(=O)NCC1Cc2ccccc2N(c2ccccc2)C1 (racemic) [listing 1 of 2 here]

Ki [1]: 1 nM | Ki [2]: 59 nM | EC50 [5]: 3 nM | Emax [4]: 28% | Ratio Ki (Homo sapiens): 59
SMILES: CC(=O)NCC1Cc2ccccc2N(Cc2ccccc2)C1 (racemic)

Ki [1]: 6 nM | Ki [2]: 892 nM | EC50 [5]: > 10000 nM | Ratio Ki (Homo sapiens): 149
SMILES: CCC(=O)NC1Cc2ccccc2N(Cc2ccccc2)C1 (racemic)

Emax [3]: 27% | Emax [4]: 10% | Ratio Ki (Homo sapiens): 10
SMILES: CC(=O)NCC1Cc2ccccc2N(c2ccccc2)C1 (racemic) [listing 2 of 2 here]

Emax [3]: 25% | Emax [4]: 5%
SMILES: CC(=O)NCC1Cc2ccccc2N(c2ccccc2)C1 (stereo in doubt; (+)-15e) [listing 2 of 2 here]
